Assay outcomes (PubChem BioAssay)
TbHK1 inh = blocks Trypanosoma brucei hexokinase 1 activity. inhibition, % at 10 µM. recombinant TbHK1, G6PDH-coupled NADH A340. 220,000 compounds, 0.11% hits;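 active means inhibition of 50% or more in the single-dose primary screen; inactive means inhibition below 50%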
RanGTP-Impb inh = disruptors of Ran-importin-beta complex formation – biochemical, FRET, CFP-Ran, YFP-importin-beta, homogeneous, primary screen; cell-free CFP-Ran/YFP-importin-beta FRET ratio; 300,000 compounds, 1.1% hits; AID 2216; inhibition, % (test concentration not listed);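 active means more than half of the replicate wells show a fall in the fluorescence ratio signal beyond about 16%, limit read from the data, passing the limit was not always enough; inconclusive means exactly half of the replicate wells pass the set limit; inactive means fewer than half of replicates pass the limit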
14-3-3 Bad inh = disrupts binding of bovine 14-3-3 zeta to phospho-Bad peptide; TR-FRET 14-3-3zeta/Dy647-pBad peptide displacement, 1 h; inhibition, % at 21.7 µM; 220,000 compounds, 0.71% hits;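 active means inhibition above about 70%, limit read from the data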
Hck-Nef inh = inhibitors of human Hck kinase activated by Nef; P08631; Recombinant Hck-YEEI plus Nef, Z-Lyte FRET kinase assay; inhibition, % at 20 µM; 220,000 compounds, 0.68% hits; AID 463187;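 active means Hck-Nef kinase inhibition above about 50%, limit read from the data; inactive means inhibition below that limit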
Target sequence (P08631 whole entry, looked up): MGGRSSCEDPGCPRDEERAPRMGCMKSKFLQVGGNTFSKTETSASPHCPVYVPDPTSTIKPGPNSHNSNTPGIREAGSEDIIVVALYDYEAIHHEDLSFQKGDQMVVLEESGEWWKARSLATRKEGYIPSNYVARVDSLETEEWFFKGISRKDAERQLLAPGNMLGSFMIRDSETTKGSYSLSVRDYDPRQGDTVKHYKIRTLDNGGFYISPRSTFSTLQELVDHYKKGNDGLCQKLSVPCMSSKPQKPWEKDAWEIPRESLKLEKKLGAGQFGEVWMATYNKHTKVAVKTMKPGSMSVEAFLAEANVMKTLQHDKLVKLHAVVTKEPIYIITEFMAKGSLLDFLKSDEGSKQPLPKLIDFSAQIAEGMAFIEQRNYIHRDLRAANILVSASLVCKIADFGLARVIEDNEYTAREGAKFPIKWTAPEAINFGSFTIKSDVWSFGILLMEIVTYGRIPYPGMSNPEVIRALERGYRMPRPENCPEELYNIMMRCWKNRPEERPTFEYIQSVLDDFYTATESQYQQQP
Runt-CBFb FRET = Runt domain-CBFb interaction inhibition; Cerulean-Runt/Venus-CBFb FRET ratio 530/480, 1 h; 220,000 compounds, 0.46% hits; Q01196+Q13951; inhibition, % at 20 µM;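 active means inhibition over about 50% at 20 µM in the single-dose screen, limit read from the data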
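test system = Cerulean-Runt domain fusion protein, energy donor | probe or stimulus = Venus-CBFb binding partner, 100 nM | incubation = two 1 h room-temperature incubations shielded from light | detection = fluorescence energy transfer, 422 nm excitation, 530/480 nm emission | measure = loss of energy transfer signal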
Runt-SMMHC FRET = blocks binding of human RUNX1 Runt domain to CBFb-SMMHC; Q01196+Q13951; Cerulean-Runt/Venus-CBFb-SMMHC FRET ratio 530/480, 1 h; inhibition, % at 20 µM; 220,000 compounds, 0.74% hits;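 active means mean inhibition across duplicate retests at 20 µM reaching about 50%, limit read from the data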;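 further: inhibitors lower the FRET ratio by blocking Runt binding to CBFb-SMMHC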
Numbers stand for hits; [ ] = dose if it differs, or a comment. An excerpt weighted towards active compounds, which were near 2.2% of everything screened.

For Cc1ccc(NC(=O)c2cc3ccccc3oc2=N)cc1 the results were RanGTP-Impb inh inactive.
`CCCCCOC(=O)c1c(N)n(CCOC)c2nc3ccccc3nc12` gave TbHK1 inh inactive, RanGTP-Impb inh inactive, 14-3-3 Bad inh inactive, Hck-Nef inh inactive, Runt-CBFb FRET inactive and Runt-SMMHC FRET 114.
`Cc1ccc(C(=O)CCC(=O)N2CCN(C(=O)c3ccco3)CC2)cc1` gave TbHK1 inh inactive, RanGTP-Impb inh inactive, 14-3-3 Bad inh inactive, Hck-Nef inh inactive, Runt-CBFb FRET inactive and Runt-SMMHC FRET inactive.
Screening CCCCCCc1cc2cc(-c3nnc(-c4cc(OC)c(OC)c(OC)c4)o3)c(=O)oc2cc1O returned TbHK1 inh inactive, RanGTP-Impb inh 139, 14-3-3 Bad inh inactive, Hck-Nef inh inactive, Runt-CBFb FRET 123 and Runt-SMMHC FRET 75.
`CC(=O)Nc1ccc(S(=O)(=O)Nc2nc3ccccc3nc2Sc2nncn2C)cc1` gave TbHK1 inh inactive, RanGTP-Impb inh 36.4, 14-3-3 Bad inh inactive, Hck-Nef inh inactive, Runt-CBFb FRET inactive and Runt-SMMHC FRET 72.4.
CCC1(C)Cc2ccccc2-c2[nH][nH]c(=O)c21 (stereo not given) was read as TbHK1 inh inactive, 14-3-3 Bad inh inactive, Hck-Nef inh inactive, Runt-CBFb FRET inactive and Runt-SMMHC FRET inactive.
For N#Cc1c2ccc(OCC(N)=O)cc2n2ccccc12 the results were TbHK1 inh inactive, RanGTP-Impb inh 55, 14-3-3 Bad inh inactive, Hck-Nef inh inactive, Runt-CBFb FRET inactive and Runt-SMMHC FRET 86.
For Cc1cc(C)c(C)c(S(=O)(=O)NCc2ccc(C(=O)N3CCOCC3)cc2)c1C the results were RanGTP-Impb inh inactive.
Screening COc1ccc(OC)c(-n2c(C)cc(/C=C3\C(=N)N4N=C(CC(=O)N5CCOCC5)SC4=NC3=O)c2C)c1 returned RanGTP-Impb inh inactive.
Screening Cc1onc(-c2ccccc2)c1C(=O)NC(=S)Nc1sc2c(c1C#N)CCC(C)C2 (stereo not given) returned TbHK1 inh inactive, RanGTP-Impb inh inactive, 14-3-3 Bad inh inactive, Hck-Nef inh inactive, Runt-CBFb FRET inactive and Runt-SMMHC FRET inactive.
Cc1c(C)c2cc(Cl)c(O)c(CN3CCN(C)CC3)c2oc1=O was read as TbHK1 inh inactive, RanGTP-Impb inh inactive, 14-3-3 Bad inh inactive, Hck-Nef inh 66.4, Runt-CBFb FRET 95.6 and Runt-SMMHC FRET 126.6.
`CCOC(=O)c1ccc(Nc2nc(-c3cccnc3)nc3ccccc23)cc1` gave TbHK1 inh inactive, RanGTP-Impb inh inactive, 14-3-3 Bad inh 75.1[fluorescence artefact?], Hck-Nef inh inactive, Runt-CBFb FRET inactive and Runt-SMMHC FRET inactive.
Cc1csc(NC(=O)c2cc(=O)[nH]c3ccc(S(=O)(=O)N4CCOCC4)cc23)n1 was read as TbHK1 inh inactive, RanGTP-Impb inh inactive, 14-3-3 Bad inh inactive, Hck-Nef inh inactive, Runt-CBFb FRET 80 and Runt-SMMHC FRET 118.
NS(=O)(=O)c1ccc(-c2ccc(/C=N/Nc3ccc(C(=O)O)cc3)o2)cc1 was read as TbHK1 inh inactive, RanGTP-Impb inh inactive, 14-3-3 Bad inh inactive, Hck-Nef inh inactive, Runt-CBFb FRET inactive and Runt-SMMHC FRET inactive.
For CCN(CC)c1nc2ccccc2nc1C(C#N)C(=O)NCCCOC (stereo not given) the results were TbHK1 inh inactive, 14-3-3 Bad inh inactive, Hck-Nef inh inactive, Runt-CBFb FRET 67 and Runt-SMMHC FRET 61.
For COc1ccc(CNC(=O)COc2ccc([N+](=O)[O-])cc2)cc1 the results were TbHK1 inh inactive, RanGTP-Impb inh 37, 14-3-3 Bad inh inactive, Hck-Nef inh inactive, Runt-CBFb FRET inactive and Runt-SMMHC FRET inactive.
For CCOc1ccc(CCNC(=O)CCC(=O)Nc2ccc3nc(N4CCN(C)CC4)cc(C)c3c2)cc1OCC the results were TbHK1 inh inactive, RanGTP-Impb inh inactive, 14-3-3 Bad inh 91.1, Hck-Nef inh inactive, Runt-CBFb FRET inactive and Runt-SMMHC FRET inactive.
For CCCN1CCc2c(sc(NC(=S)NC(=O)c3ccccc3)c2C#N)C1 the results were TbHK1 inh inactive, RanGTP-Impb inh 159, 14-3-3 Bad inh 90, Hck-Nef inh inactive, Runt-CBFb FRET inactive and Runt-SMMHC FRET 93.
`CCCCN(CCCC)C(=O)c1nsnc1-c1ccccc1O` gave TbHK1 inh inactive, RanGTP-Impb inh inactive, Hck-Nef inh inactive, Runt-CBFb FRET inactive and Runt-SMMHC FRET inactive.
For Cc1ccc(NC(=O)CN2C(=O)NC(Cc3c[nH]c4ccccc34)C2=O)cc1S(=O)(=O)N1CCCCC1 (stereo not given) the results were TbHK1 inh inactive, RanGTP-Impb inh inactive, 14-3-3 Bad inh inactive, Hck-Nef inh inactive, Runt-CBFb FRET inactive and Runt-SMMHC FRET inactive.
Screening CCCn1c(=S)[nH]c2cc(OC)c(OC)cc2c1=O returned TbHK1 inh inactive, RanGTP-Impb inh inactive, 14-3-3 Bad inh inactive, Hck-Nef inh inactive, Runt-CBFb FRET inactive and Runt-SMMHC FRET inactive.
For CC(C)N1CCc2c(sc(NC(=S)NC(=O)c3ccccc3)c2C#N)C1 the results were TbHK1 inh inactive, RanGTP-Impb inh 162, 14-3-3 Bad inh inactive, Hck-Nef inh inactive, Runt-CBFb FRET inactive and Runt-SMMHC FRET 60.
For O=C(OCC1OC(n2ncc(=O)[nH]c2=O)C(OC(=O)c2ccccc2)C1OC(=O)c1ccccc1)c1ccccc1 (stereo not given) the results were RanGTP-Impb inh inactive.
`NC(=O)c1cc(S(=O)(=O)NCCc2ccc(Cl)cc2)cs1` gave RanGTP-Impb inh inactive.
O=c1[nH]c2cc3c(cc2cc1CN(CCc1ccccc1)Cc1nnnn1CC1CCCO1)OCO3 (stereo not given) was read as TbHK1 inh inactive, RanGTP-Impb inh inactive, 14-3-3 Bad inh inactive, Hck-Nef inh inactive, Runt-CBFb FRET inactive and Runt-SMMHC FRET 61.6.
Screening COCCCNC(=O)C(C#N)c1nc2ccccc2nc1N1CCCC1 (stereo not given) returned TbHK1 inh inactive, RanGTP-Impb inh 54, 14-3-3 Bad inh inactive and Hck-Nef inh inactive.
CC1(C)CC(=O)C2=C(C1)OC(N)=C(C#N)[C@@H]2c1ccccc1[N+](=O)[O-] was read as TbHK1 inh inactive, RanGTP-Impb inh 49, 14-3-3 Bad inh inactive, Hck-Nef inh inactive, Runt-CBFb FRET 94 and Runt-SMMHC FRET inactive.
NS(=O)(=O)c1ccc(N2C(=O)C(=O)/C(=C(/O)c3ccccc3)C2c2ccc(Cl)cc2)cc1 (stereo not given) was read as TbHK1 inh inactive, RanGTP-Impb inh inactive, 14-3-3 Bad inh inactive, Hck-Nef inh inactive, Runt-CBFb FRET inactive and Runt-SMMHC FRET inactive.
Screening COc1ccccc1CNC(=O)CCNS(=O)(=O)c1ccc2c(c1)CC(C)N2C(C)=O (stereo not given) returned RanGTP-Impb inh inactive.
CCN(CC)c1nc2ccccc2nc1C(C#N)C(=O)NCCc1ccccc1 (stereo not given) was read as TbHK1 inh inactive, RanGTP-Impb inh 52, 14-3-3 Bad inh inactive, Hck-Nef inh inactive, Runt-CBFb FRET inactive and Runt-SMMHC FRET 59.
